The species entered for series [1] is Homo sapiens. The series can be described thus: Activity at human tryptase by FRET assay.
Series [2] is filed under the species Bos taurus. In words: Ratio of Kcat to Km for bovine trypsin by FRET assay.
The species entered for series [3] is Homo sapiens. The series can be described thus: Ratio of Kcat to Km for human tryptase by FRET assay.
The species named for series [4] is Bos taurus. In words: Activity at bovine trypsin by FRET assay.
For series [5], the target named is T1, Transmembrane protease serine 11D (Homo sapiens, UniProt O60235).
T1 sequence (O60235 whole entry): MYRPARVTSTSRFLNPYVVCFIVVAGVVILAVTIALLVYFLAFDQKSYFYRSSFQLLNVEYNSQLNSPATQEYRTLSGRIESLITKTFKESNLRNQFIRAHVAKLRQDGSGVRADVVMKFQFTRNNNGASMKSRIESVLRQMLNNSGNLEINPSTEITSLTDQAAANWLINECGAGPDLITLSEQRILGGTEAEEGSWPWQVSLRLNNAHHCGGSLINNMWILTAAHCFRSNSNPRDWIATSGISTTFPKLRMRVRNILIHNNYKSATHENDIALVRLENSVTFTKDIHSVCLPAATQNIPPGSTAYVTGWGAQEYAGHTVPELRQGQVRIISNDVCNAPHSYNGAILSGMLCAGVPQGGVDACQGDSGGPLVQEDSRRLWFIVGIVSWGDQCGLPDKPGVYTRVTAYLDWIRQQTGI
The series can be described thus: Inhibition of human HAT by FRET assay. The essentials:
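Inhibitor at increasing concentrations (0–100 nM) was preincubated for 60 min with enzyme (20 nM) in Tris-HCl, pH 7.8. Chromogenic substrate (1.8–100 µM) was then added and absorbance was followed over time. For HAT, the substrate was an ABZ/ANB-labelled tetrapeptide. Ki was calculated from the initial velocities of hydrolysis.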

Series [6] in a line: Inhibition of bovine trypsin by FRET assay. More on the design: species or system Bos taurus.
Series [7] in a line: Inhibition of human tryptase by FRET assay.
Series [8] addresses T2, Suppressor of tumorigenicity 14 protein (Homo sapiens, UniProt Q9Y5Y6).
T2 sequence (Q9Y5Y6 whole entry): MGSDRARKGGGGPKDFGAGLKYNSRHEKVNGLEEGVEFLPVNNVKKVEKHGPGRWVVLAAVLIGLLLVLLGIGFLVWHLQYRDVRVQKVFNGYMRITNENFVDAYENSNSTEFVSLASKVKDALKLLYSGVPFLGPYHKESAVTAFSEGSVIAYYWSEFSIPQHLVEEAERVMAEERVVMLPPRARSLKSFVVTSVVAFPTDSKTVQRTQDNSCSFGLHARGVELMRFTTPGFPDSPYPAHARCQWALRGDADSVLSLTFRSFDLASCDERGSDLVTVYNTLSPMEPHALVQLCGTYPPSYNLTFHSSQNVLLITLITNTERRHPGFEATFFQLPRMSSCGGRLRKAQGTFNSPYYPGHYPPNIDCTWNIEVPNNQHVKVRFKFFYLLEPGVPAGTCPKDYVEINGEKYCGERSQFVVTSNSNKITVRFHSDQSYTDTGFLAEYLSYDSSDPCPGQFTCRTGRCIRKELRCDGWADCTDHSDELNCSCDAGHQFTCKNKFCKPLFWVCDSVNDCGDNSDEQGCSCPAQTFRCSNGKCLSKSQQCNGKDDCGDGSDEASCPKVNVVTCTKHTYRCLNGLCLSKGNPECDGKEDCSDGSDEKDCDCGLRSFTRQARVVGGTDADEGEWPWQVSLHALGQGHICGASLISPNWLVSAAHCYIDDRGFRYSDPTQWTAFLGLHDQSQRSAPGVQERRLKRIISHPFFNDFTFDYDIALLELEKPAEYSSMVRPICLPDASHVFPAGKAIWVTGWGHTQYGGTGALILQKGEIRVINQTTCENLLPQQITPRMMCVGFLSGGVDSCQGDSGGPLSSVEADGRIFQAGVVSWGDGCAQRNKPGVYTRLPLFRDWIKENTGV
In words: Inhibition of human matriptase by FRET assay.

Substrate in series [9]: N=C(N)NCCC[C@H](NC(=O)c1ccccc1N)C(=O)N[C@@H](CCC(N)=O)C(=O)N[C@@H](CC(=O)O)C(=O)N[C@@H](CCCCN)C(=O)Nc1ccc([N+](=O)[O-])c(C(N)=O)c1
The series can be described thus: (§1) Activity at human matriptase by FRET assay.

Substrate in series [10]: N=C(N)NCCC[C@H](NC(=O)c1ccccc1N)C(=O)N[C@@H](CCC(N)=O)C(=O)N[C@@H](CC(=O)O)C(=O)N[C@@H](CCCNC(=N)N)C(=O)Nc1ccc([N+](=O)[O-])c(C(N)=O)c1
The description is as §1.

Substrate in series [11]: Cc1cc(=O)oc2cc(NC(=O)[C@H](CCCNC(=N)N)NC(=O)[C@H](CO)NC(=O)[C@H](Cc3ccccc3)NC(=O)OC(C)(C)C)ccc12
Described as §1.

Substrate in series [12]: N=C(N)NCCC[C@H](NC(=O)c1ccccc1N)C(=O)N[C@@H](CCC(N)=O)C(=O)N[C@@H](CC(=O)O)C(=O)N[C@@H](CCCCN)C(=O)Nc1ccc([N+](=O)[O-])c(C(N)=O)c1
The series can be described thus: (§2) Ratio of Kcat to Km for human matriptase by FRET assay.

Substrate in series [13]: N=C(N)NCCC[C@H](NC(=O)c1ccccc1N)C(=O)N[C@@H](CCC(N)=O)C(=O)N[C@@H](CC(=O)O)C(=O)N[C@@H](CCCNC(=N)N)C(=O)Nc1ccc([N+](=O)[O-])c(C(N)=O)c1
Described as §2.

Substrate in series [14]: Cc1cc(=O)oc2cc(NC(=O)[C@H](CCCNC(=N)N)NC(=O)[C@H](CO)NC(=O)[C@H](Cc3ccccc3)NC(=O)OC(C)(C)C)ccc12
The description is as §2.

Substrate in series [15]: N=C(N)NCCC[C@H](NC(=O)c1ccccc1N)C(=O)N[C@@H](CCC(N)=O)C(=O)N[C@@H](CC(=O)O)C(=O)N[C@@H](CCCCN)C(=O)Nc1ccc([N+](=O)[O-])c(C(N)=O)c1
In words: (§3) Activity at human HAT by FRET assay.

Substrate in series [16]: N=C(N)NCCC[C@H](NC(=O)c1ccccc1N)C(=O)N[C@@H](CCC(N)=O)C(=O)N[C@@H](CC(=O)O)C(=O)N[C@@H](CCCNC(=N)N)C(=O)Nc1ccc([N+](=O)[O-])c(C(N)=O)c1
The series is described as §3.

Substrate in series [17]: Cc1cc(=O)oc2cc(NC(=O)[C@H](CCCNC(=N)N)NC(=O)[C@H](CO)NC(=O)[C@H](Cc3ccccc3)NC(=O)OC(C)(C)C)ccc12
Described as §3.

Substrate in series [18]: N=C(N)NCCC[C@H](NC(=O)c1ccccc1N)C(=O)N[C@@H](CCC(N)=O)C(=O)N[C@@H](CC(=O)O)C(=O)N[C@@H](CCCCN)C(=O)Nc1ccc([N+](=O)[O-])c(C(N)=O)c1
The series can be described thus: (§4) Ratio of Kcat to Km for human HAT by FRET assay.

Substrate in series [19]: N=C(N)NCCC[C@H](NC(=O)c1ccccc1N)C(=O)N[C@@H](CCC(N)=O)C(=O)N[C@@H](CC(=O)O)C(=O)N[C@@H](CCCNC(=N)N)C(=O)Nc1ccc([N+](=O)[O-])c(C(N)=O)c1
Described as §4.

Substrate in series [20]: Cc1cc(=O)oc2cc(NC(=O)[C@H](CCCNC(=N)N)NC(=O)[C@H](CO)NC(=O)[C@H](Cc3ccccc3)NC(=O)OC(C)(C)C)ccc12
Described as §4.

Where a SMILES comes first, the peptide text is derived from it. [ ]: non-standard residue; d: D form. The star is where a group is joined. NH(3-CONH2-4-NO2-Ph) = NC(=O)c1cc(N*)ccc1[N+](=O)[O-]; AMC = Cc1cc(=O)oc2cc(N*)ccc12; 2Abz = Nc1ccccc1C(=O)O; Boc = CC(C)(C)OC(=O)*

For orientation: Km means the concentration of substrate that gives half-maximal velocity. As to `Cc1cc(=O)oc2cc(NC(=O)[C@H](CCCNC(=N)N)NC(=O)[C@H](CO)NC(=O)[C@H](Cc3ccccc3)NC(=O)OC(C)(C)C)ccc12` (Boc-Phe-Ser-Arg-{AMC}), the values for the Km in the series listed under Homo sapiens [1] and in the series filed under Bos taurus [4] were 19.4 µM and 16.5 µM, respectively. Also, the kcat in the series filed under Homo sapiens [1] was 53.6 ×10⁻¹ /s; in the series listed under Bos taurus [4], 72.3 ×10⁻¹ /s. The kcat/Km in the series listed under Bos taurus [2] came to 442 ×10³ /M/s; in the series filed under Homo sapiens [3] it was 276 ×10³ /M/s.

In the case of `N=C(N)NCCC[C@H](NC(=O)c1ccccc1N)C(=O)N[C@@H](CCC(N)=O)C(=O)N[C@@H](CC(=O)O)C(=O)N[C@@H](CCCCN)C(=O)Nc1ccc([N+](=O)[O-])c(C(N)=O)c1` (H-[2Abz]RQDK-{NH(3-CONH2-4-NO2-Ph)}), the figures for the Km in the series listed under Homo sapiens [1] and in the series listed under Bos taurus [4] were 269 µM and 1840 µM, respectively. For the same molecule, the results for the kcat in the series filed under Homo sapiens [1] and in the series listed under Bos taurus [4] were 11.8 ×10⁻¹ /s and 0.8 ×10⁻¹ /s, respectively. The kcat/Km in the series listed under Bos taurus [2] amounted to 0.1 ×10³ /M/s; in the series listed under Homo sapiens [3] it was 6.7 ×10³ /M/s.

The term Ki denotes the dissociation constant of the complex between target and ligand, obtained from inhibition or displacement. Lower therefore signals tighter binding. `N=C(N)NCCC[C@H](NC(=O)[C@H](CC(=O)O)NC(=O)[C@H](CCC(N)=O)NC(=O)[C@H](CCCNC(=N)N)NC(=O)c1ccccc1N)C(=O)O` (H-[2Abz]RQDR-OH): the Ki was found to be 54.3 nM in series [5], 3930 nM in series [6], 2130 nM in [7] and 973 nM in [8].

In the case of `N=C(N)NCCC[C@H](NC(=O)c1ccccc1N)C(=O)N[C@@H](CCC(N)=O)C(=O)N[C@@H](CC(=O)O)C(=O)N[C@@H](CCCNC(=N)N)C(=O)Nc1ccc([N+](=O)[O-])c(C(N)=O)c1` (H-[2Abz]RQDR-{NH(3-CONH2-4-NO2-Ph)}), the Km worked out at 155 µM in the series listed under Homo sapiens [1] and 1120 µM in the series listed under Bos taurus [4]. Moreover, the results for the kcat in the series filed under Homo sapiens [1] and in the series listed under Bos taurus [4] were 42.2 ×10⁻¹ /s and 1.4 ×10⁻¹ /s, respectively. Besides, the kcat/Km in the series listed under Bos taurus [2] was 0.2 ×10³ /M/s; in the series filed under Homo sapiens [3], 27.4 ×10³ /M/s.

B1: Suppressor of tumorigenicity 14 protein (Homo sapiens), Q9Y5Y6 (protein)
chain: T2 sequence (Q9Y5Y6 whole entry)
As to B1, the Km was 70.6 µM in series [9], 68.5 µM in [10] and 12.1 µM in series [11]. For the same molecule, the kcat worked out at 16.3 ×10⁻¹ /s in series [9], 67.4 ×10⁻¹ /s in [10] and 42.8 ×10⁻¹ /s in series [11]. The kcat/Km in [12] amounted to 23.1 ×10³ /M/s; in series [13] it was 98.4 ×10³ /M/s; in [14], 356 ×10³ /M/s.

B2: Transmembrane protease serine 11D (Homo sapiens), O60235 (protein)
chain: T1 sequence (O60235 whole entry)
With B2, the Km was 12.3 µM in series [15], 25.4 µM in series [16] and 43.6 µM in series [17]. Besides, the kcat in series [15] was 24.1 ×10⁻¹ /s; in series [16], 115 ×10⁻¹ /s; in series [17] it was 25.4 ×10⁻¹ /s. The kcat/Km in [18] was determined as 195 ×10³ /M/s; in series [19], 454 ×10³ /M/s; in series [20] it was 58.2 ×10³ /M/s.

The values are drawn from ChEMBL document CHEMBL1212842, “Substrate specificity and inhibitory study of human airway trypsin-like protease” (Bioorg Med Chem, 2010).
